{
  "source": "ChEMBL document CHEMBL1153806",
  "about": "“Preclinical efficacy of a carboxylesterase 2-activated prodrug of doxazolidine” (J Med Chem, 2009)",
  "key": {"[1]": {"test_system": "Mus musculus", "assay": "Toxicity in NOD/SCID mouse xenografted with human HepG2 cells expressing CES2 gene assessed as body weight loss at 5 mg/kg, iv administered on day 7, 14 and 21 after tumor implantation measured after 3 weeks", "format": "organism-based", "set-up": "dose 5 mg/kg, route intravenous", "conditions": "in vivo, 504 h", "procedure,_shortened": "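Same NOD/SCID N-Hep G2 flank xenograft model: i.v. tail-vein dosing on days 7, 14 and 21 in 5% DMSO/95% D5W, doses in Dox-equivalent mg/kg, 10 mice/group, vehicle controls. Body weight recorded weekly and followed over the first 5 weeks.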"}, "[2]": {"test_system": "Mus musculus", "assay": "Toxicity in NOD/SCID mouse xenografted with human HepG2 cells expressing CES2 gene assessed as occurrence of diarrhea at 3 mg/kg, iv administered on day 7, 14 and 21 after tumor implantation", "format": "organism-based", "set-up": "dose 3 mg/kg, route intravenous", "conditions": "in vivo"}, "[3]": {"species_on_record": "Homo sapiens", "assay": "Metabolic stability in human plasma up to 24 hrs by reverse-phase HPLC analysis"}},
  "data": [
    {"smiles": "CCCCCOC(=O)Nc1ccc(COC(=O)N2CO[C@@H]3[C@H](C)O[C@@H](O[C@H]4C[C@](O)(C(=O)CO)Cc5c(O)c6c(c(O)c54)C(=O)c4c(OC)cccc4C6=O)C[C@@H]32)cc1", "values": [
      {"measurement": "Activity", "setting": "[1]", "result": 18, "unit": "%"},
      {"measurement": "Activity", "setting": "[2]", "result": "Non-toxic"},
      {"measurement": "remaining at 24 h", "setting": "[3]", "result": 75, "unit": "%"}
    ]}
  ]
}
